These results are taken from ChEMBL document CHEMBL4024790 (J Med Chem, 2018).

Molecules are shown by their SMILES. Active and inactive are the calls of the source. No cut-off for these calls is given here.

The target of series [1] is T1, Cytochrome P450 1A2 (Homo sapiens, UniProt P05177).
T1 sequence (P05177 whole entry): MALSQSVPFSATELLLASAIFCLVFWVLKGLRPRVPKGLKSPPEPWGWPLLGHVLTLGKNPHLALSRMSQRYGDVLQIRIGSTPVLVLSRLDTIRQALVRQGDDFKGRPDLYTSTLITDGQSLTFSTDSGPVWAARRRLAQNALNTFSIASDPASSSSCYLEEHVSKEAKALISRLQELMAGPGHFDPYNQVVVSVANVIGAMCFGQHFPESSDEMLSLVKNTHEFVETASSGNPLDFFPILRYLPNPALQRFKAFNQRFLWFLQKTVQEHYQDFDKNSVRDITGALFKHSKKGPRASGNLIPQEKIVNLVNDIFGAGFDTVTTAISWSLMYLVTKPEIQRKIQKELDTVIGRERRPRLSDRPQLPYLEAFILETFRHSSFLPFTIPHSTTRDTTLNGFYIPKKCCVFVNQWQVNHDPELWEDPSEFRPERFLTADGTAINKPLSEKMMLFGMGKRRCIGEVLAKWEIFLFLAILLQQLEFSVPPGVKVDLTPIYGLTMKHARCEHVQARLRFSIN
Description: Induction of CYP1A2 (unknown origin). The format is ADME.

Series [2] addresses T1, Cytochrome P450 1A2. Description: Inhibition of recombinant human CYP1A2. The format is ADME. The settings on record: recombinant enzyme.
Series [3] relates to Mus musculus. Put plainly: In vivo effect on phosphorylated CREB level in CD-1 mouse brain hippocampus by immunoassay. The format is functional, organism-based.
Series [4] in a line: Volume of distribution at steady state in beagle dog at 0.3 mg/kg, iv by LC-MS/MS analysis. To be noted: in vivo, read-out: Vdss. The format is ADME, organism-based, Canis lupus familiaris. The method, boiled down:
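Beagle dogs got a single IV dose as a solution in 20% (w/v) sulfobutyl ether β-cyclodextrin with hydrochloric acid, at 0.4 mL/kg. Blood was drawn into K3EDTA via carotid artery cannula at set times from 2 min to 24 h. Plasma was acetonitrile-precipitated with internal standard and measured by LC-MS/MS with positive electrospray, standard curve 0.61 to 1250 ng/mL.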

The test system of a further series is Canis familiaris. Description: Cardiotoxicity in dog up to 15 mg/kg/day, po for 14 days by microscopic method. The format is toxicity, organism-based, Canis lupus familiaris. To be noted: in vivo, 336 h.
The target in the next series is Cytochrome P450 2D6 (Homo sapiens, UniProt P10635). Put plainly: Inhibition of recombinant human CYP2D6. The format is ADME. The settings on record: recombinant enzyme.
Sequence of Cytochrome P450 2D6 (P10635 whole entry): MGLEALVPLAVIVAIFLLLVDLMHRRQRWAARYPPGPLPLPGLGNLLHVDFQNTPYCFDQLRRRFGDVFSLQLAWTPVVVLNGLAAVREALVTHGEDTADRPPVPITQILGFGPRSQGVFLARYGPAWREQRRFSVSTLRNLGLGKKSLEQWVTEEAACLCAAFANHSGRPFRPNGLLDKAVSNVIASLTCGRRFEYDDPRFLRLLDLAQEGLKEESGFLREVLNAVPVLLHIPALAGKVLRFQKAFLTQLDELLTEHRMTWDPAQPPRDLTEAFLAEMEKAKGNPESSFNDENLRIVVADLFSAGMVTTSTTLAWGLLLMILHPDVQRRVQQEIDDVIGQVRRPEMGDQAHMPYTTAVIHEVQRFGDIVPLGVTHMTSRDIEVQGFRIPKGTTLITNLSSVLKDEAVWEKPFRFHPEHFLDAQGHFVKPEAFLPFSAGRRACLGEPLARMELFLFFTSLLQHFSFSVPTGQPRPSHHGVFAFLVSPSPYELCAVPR
Series [5] can be described thus: Drug metabolism in human hepatocytes assessed as 3-(7-methyl-5-(1-methyl-5-(5-(trifluoromethyl)pyridin-2-yl)-1H-pyrazol-4-yl)imidazo[1,5-f][1,2,4]triazin-4-ylamino)propanoic acid formation at 1 to 50 uM after 1 hr by LC-MS/MS analysis. The format is ADME, cell-based, Hepatocyte. The method in brief: (§1)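 Rat, dog or human liver microsomes or hepatocytes (P450 0.35–0.5 µM final) incubated with compound at 1, 10 or 50 µM in 100 mM phosphate buffer with 1 mM NADP regenerating system, 37°C for 1 h; quenched with 4 volumes acetonitrile, centrifuged, supernatant evaporated, reconstituted in 5% aqueous acetonitrile and analysed by reversed-phase LC.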

In the next series the test system is Liver. Put plainly: Drug metabolism in dog liver microsomes assessed as 3-(7-methyl-5-(1-methyl-5-(5-(trifluoromethyl)pyridin-2-yl)-1H-pyrazol-4-yl)imidazo[1,5-f][1,2,4]triazin-4-ylamino)propanoic acid formation at 1 to 50 uM after 1 hr by LC-MS/MS analysis. The format is ADME, Canis lupus familiaris, microsome. The method in brief: as §1
For orientation: Liver microsomes are vesicles of endoplasmic reticulum, rich in cytochrome P450 enzymes.

Series [6] is described as follows: AUC (0 to infinity) in Wistar Han rat at 1 mg/kg, iv by LC-MS/MS analysis. The format is ADME, organism-based. Also on record: dose 1 mg/kg, time infinity, route intravenous. The settings on record: in vivo. The method, boiled down:
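Male Wistar-Han rats received a single IV dose as a solution in 20% (w/v) sulfobutylether-β-cyclodextrin with hydrochloric acid. Blood was drawn by carotid artery cannula into K2EDTA at set times from 2 min to 24 h. Plasma was acetonitrile-precipitated with internal standard and run by positive-ESI LC-MS/MS against standards of 0.61–625 ng/mL. AUC was extrapolated from time 0 to infinity.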

Series [7] is described as follows: Drug metabolism in rat hepatocytes assessed as 1-(7-methyl-5-(1-methyl-5-(5-(trifluoromethyl)pyridin-2-yl)-1H-pyrazol-4-yl)imidazo[1,5-f][1,2,4]triazin-4-yl)azetidin-3-ol formation at 1 to 50 uM after 1 hr by LC-MS/MS analysis. The format is ADME, cell-based, Hepatocyte. The method, boiled down:
as §1

A short description of series [8]: AUC (0 to infinity) in beagle dog at 5 mg/kg, po administered via gavage by LC-MS/MS analysis. To be noted: in vivo. The format is ADME, organism-based, Canis lupus familiaris. Also on record: dose 5 mg/kg, route oral, time infinity.
Series [9] in a line: Terminal half life in beagle dog at 0.3 mg/kg, iv by LC-MS/MS analysis. The format is ADME, organism-based, Canis lupus familiaris. To be noted: in vivo, read-out: beta t1/2 (converted). The method, boiled down: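 Single iv dose to male Wistar-Han rats (1 mg/kg) or dogs (0.3 mg/kg), given as a solution in 20% (w/v) SBECD with HCl. Dose volume 1 mL/kg in rats and 0.4 mL/kg in dogs. Blood taken by carotid artery cannula from 2 min to 24 h into K2EDTA (rat) or K3EDTA (dog) tubes. Plasma analysed by LC-MS/MS with positive electrospray after acetonitrile precipitation with internal standard.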

Series [10] deals with Rattus norvegicus. Put plainly: Reversal of MK-801-induced disruption of low frequency cortical delta oscillation in Sprague-Dawley rat brain at 0.03 mg/kg, iv measured up to 55 mins by electrophysiology method. The format is functional, organism-based.
Series [11] is filed under the species Mus musculus. Description: Increase in cGMP level in CD-1 mouse brain striatum assessed as unbound brain concentration required to show the effect by immunoassay. The format is functional. The method, boiled down:
(§2)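 CD-1 mice given compound; brains fixed by focused microwave irradiation, and cortex, striatum and hippocampus dissected and homogenized in 0.5 N HCl, then centrifuged. cGMP in the supernatant measured by enzyme immunoassay. Unbound brain concentration taken from satellite animals. Dose-response and time-course data combined, and a linear Cbu–cGMP model fitted. The Cbu E50 is the projected Cbu giving a 50% rise in cGMP. Statistics by one-way ANOVA with Fisher's PLSD, p<0.05.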

The species named for series [12] is Mus musculus. Description: Increase in cGMP level in CD-1 mouse brain striatum by immunoassay. The format is functional. The method in brief: as §2
The species entered for series [13] is Rattus norvegicus. Put plainly: Toxicity in rat assessed as effect on vasculature up to 1 month by microscopic method. The settings on record: in vivo.
The species named for series [14] is Rattus norvegicus.
The subject of series [15] is Rattus norvegicus. Description: Effect on habituated locomotor activity in Long Evans rat at 0.32 to 3.2 mg/kg, sc. The format is ADME, organism-based. To be noted: in vivo. The method, boiled down:
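Rats dosed SC at 0.32, 1.0 and 3.2 mg/kg; conditioned avoidance responding also run in combination with risperidone 0.032 mg/kg.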

A word on the AUC(0-inf): it is total exposure, with the tail of the curve extrapolated. For `Cc1nc(-c2cnn(C)c2-c2ccc(C(F)(F)F)cn2)c2c(N3CCC3)ncnn12` [PF-05180999], the Activity result was “Not Active” at Cytochrome P450 1A2 [1]; “Non-Toxic” in the series on Canis familiaris; “Dose-dependent effect” in the series filed under Mus musculus [12]; “Non-Toxic” in the series listed under Rattus norvegicus [13]; “Non-Toxic” with Rattus norvegicus [15]. Further, the “inhibition (INH)” value at Cytochrome P450 1A2 [2] and at Cytochrome P450 2D6 was “Not Active” in each case. Further, the result with Mus musculus [3] and in the series with Rattus norvegicus [10] was inactive. The Vd in [4] is 2.89 L/kg. Further, the Drug metabolism result (in series [5]; in the series on Liver; in [7]) was “Metabolite_Detected” throughout. Moreover, the AUC(0-inf) in series [6] amounted to 141 ng·h/mL; in series [8], 4120 ng·h/mL. Further, in [9], the half-life is 5 h. Moreover, the fEC50 in the series listed under Mus musculus [11] was 98 nM. The fIC50 in the series filed under Rattus norvegicus [14] came to 9 nM.
